Test results published in ChEMBL document CHEMBL2046403, “Biochemical and pharmacological evaluation of 4-hydroxychromen-2-ones bearing polar C-3 substituents as anticoagulants” (Eur J Med Chem, 2012).
pIC50: −log10 of the molar value.

Tests used:
Plasma [1] = assay: Anticoagulant activity in Wistar albino rat plasma assessed as international normalized ratio at 0.1 mg/kg, ip; assay type: functional; settings: route intraperitoneal
How it was run: (§1)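 Adult Wistar rats (2.5 months, 220–250 g), three per compound and control, were given a single i.p. dose of 0.1 or 0.5 mg/kg in ethanol solution and sacrificed 24 h later. […] Plasma prothrombin time was measured by Quick method and reported in seconds and as INR, from at least three measurements.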

Rattus norvegicus [2] = assay: Hepatotoxicity in Wistar albino rat assessed as change in serum bilirubin level at 0.5 mg/kg, ip measured after 24 hrs; assay type: toxicity, organism-based; parameters: dose 0.5 mg/kg, route intraperitoneal; settings: in vivo
Rattus norvegicus [3] = assay: Anticoagulant activity in Wistar rats in vivo assessed as prothrombin time
Rattus norvegicus [4] = assay: Hepatotoxicity in Wistar albino rat assessed as change in serum iron level at 0.5 mg/kg, ip measured after 24 hrs; assay type: toxicity, organism-based; parameters: dose 0.5 mg/kg, route intraperitoneal; settings: in vivo
Plasma [5] = assay: Anticoagulant activity in Wistar albino rat plasma assessed as prothrombin time at 0.1 mg/kg, ip; assay type: functional; settings: route intraperitoneal; how it was run: as §1
Rattus norvegicus [6] = assay: Hepatotoxicity in Wistar albino rat assessed as change in serum albumin level at 0.5 mg/kg, ip measured after 24 hrs; assay type: toxicity, organism-based; parameters: dose 0.5 mg/kg, route intraperitoneal; settings: in vivo
Plasma [7] = assay: Anticoagulant activity in Wistar albino rat plasma assessed as fibrin time; assay type: functional
How it was run: (§2)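 Adult albino Wistar rats (2.5 months old, 220–250 g), three per compound and control. […] Fibrin time and fibrinogen were determined on plasma. Fibrinogen was quantified by biuret method at 540 nm. At least three measurements, reported with standard deviation.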

Rattus norvegicus [8] = assay: Hepatotoxicity in Wistar albino rat assessed as change in serum AST level at 0.5 mg/kg, ip measured after 24 hrs; assay type: toxicity, organism-based; parameters: dose 0.5 mg/kg, route intraperitoneal; settings: in vivo
Rattus norvegicus [9] = assay: Hepatotoxicity in Wistar albino rat assessed as change in serum ALT level at 0.5 mg/kg, ip measured after 24 hrs; assay type: toxicity, organism-based; parameters: dose 0.5 mg/kg, route intraperitoneal; settings: in vivo
Plasma [10] = assay: Anticoagulant activity in human plasma assessed as international normalized ratio at 1 mg/ml; assay type: functional
How it was run: (§3)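 Frozen human plasma (blood type A+) was used. Compounds were prepared at 1 mg/mL in a vehicle of 96% EtOH, 0.9% NaCl, 20% glycerol and phosphate buffer pH 7. Prothrombin time was measured by Quick method and reported in seconds and as INR, with SD from at least three measurements.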

Rattus norvegicus [11] = assay: Hepatotoxicity in Wistar albino rat assessed as change in serum ALP level at 0.5 mg/kg, ip measured after 24 hrs; assay type: toxicity, organism-based; parameters: dose 0.5 mg/kg, route intraperitoneal; settings: in vivo
Plasma [12] = assay: Anticoagulant activity in Wistar albino rat plasma assessed as international normalized ratio at 0.5 mg/kg, ip; assay type: functional; settings: route intraperitoneal; how it was run: as §1
Plasma [13] = assay: Anticoagulant activity in Wistar albino rat plasma assessed as prothrombin time at 0.5 mg/kg, ip; assay type: functional; settings: route intraperitoneal
How it was run: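 Adult Wistar rats (2.5 months, 220–250 g), three per compound and control, were given a single i.p. dose of 0.1 or 0.5 mg/kg in ethanol solution and sacrificed 24 h later. Plasma prothrombin time was measured by Quick method and reported in seconds and as INR, from at least three measurements.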

Rattus norvegicus [14] = assay: Hepatotoxicity in Wistar albino rat assessed as change in serum gamma-GT level at 0.5 mg/kg, ip measured after 24 hrs; assay type: toxicity, organism-based; parameters: dose 0.5 mg/kg, route intraperitoneal; settings: in vivo
Plasma [15] = assay: Anticoagulant activity in Wistar albino rat plasma assessed as fibrinogen level; assay type: functional; how it was run: as §2
Rattus norvegicus [16] = assay: Hepatotoxicity in Wistar albino rat assessed as change in serum protein level at 0.5 mg/kg, ip measured after 24 hrs; assay type: toxicity, organism-based; parameters: dose 0.5 mg/kg, route intraperitoneal; settings: in vivo
Plasma [17] = assay: Anticoagulant activity in human plasma assessed as prothrombin time at 1 mg/ml; assay type: functional; how it was run: as §3

Row | SMILES | Ratio (Plasma [1]) | Activity (Rattus norvegicus [2]) [µmol/L] | pIC50 (Rattus norvegicus [3]) | Activity (Rattus norvegicus [4]) [µmol/L] | PT (Plasma [5]) [s] | Activity (Rattus norvegicus [6]) [g/L] | Time (Plasma [7]) [s] | Activity (Rattus norvegicus [8]) [U/L] | Activity (Rattus norvegicus [9]) [U/L] | Ratio (Plasma [10]) | Activity (Rattus norvegicus [11]) [U/L] | Ratio (Plasma [12]) | PT (Plasma [13]) [s] | Activity (Rattus norvegicus [14]) [U/L] | Activity (Plasma [15]) [g/L] | Activity (Rattus norvegicus [16]) [g/L] | PT (Plasma [17]) [s]
1 | CC(=O)c1c(O)c2ccccc2oc1=O | 0.9 | 1.7 | 2.77 | 26.1 | 9.1 | 31.9 | 44.9 | 160.5 | 34.8 | 1.25 | 200 | 0.9 | 9.5 | 3.8 | 2.5 | 63.8 | 14
2 | COC(=O)/C(C(C)=O)=C(/C)c1c(O)c2ccccc2oc1=O | 0.92 | 1.7 | 2.94 | 23.9 | 9.3 | 38.9 | 40.7 | 236.9 | 65.5 | 1.8 | 285 | 0.94 | 9.8 | 2.8 | 1.6 | 66.4 | 19
3 | COC(=O)/C=C(/C)c1c(O)c2ccccc2oc1=O | 0.64 | 1.4 | 2.56 | 54.2 | 8 | 39 | 35.2 | 154.3 | 57.2 | 1.9 | 333 | 0.67 | 9 | 3 | 1.8 | 65.2 | 20
4 | CC(=O)C(C(C)=O)=C(C)c1c(O)c2ccccc2oc1=O | 0.69 | 1.5 | 2.86 | 32.4 | 8.6 | 40.6 | 24.6 | 201.4 | 56.4 | 1.55 | 223 | 0.72 | 9.6 | 4.4 | 2.47 | 66.5 | 17
5 | COC(=O)/C(C(=O)O)=C(\C)c1c(O)c2ccccc2oc1=O | 0.37 | 1.8 | 2.50 | 19.4 | 5.7 | 35.8 | 19.4 | 218.4 | 51.8 | 1.9 | 215 | 0.48 | 8.7 | 4.4 | 3.2 | 62.8 | 20
